Cl transport mod: KCC2 (human) Cl- transport modulation | Q9H2X9 | KCC2 cells, thallium flux FluoZin-2 fluorescence | B-score of Tl+ flux slope (higher = more flux/activation; lower = inhibition) at 10 µM | 190,000 compounds, 2.2% hits;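 active = thallium flux slope and its plate-corrected score both differing from the plate sample mean at a set confidence after two filtering rounds, in either direction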;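 note: slope of fluorescence scaled to starting intensity during 10 to 20 s after thallium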
Target sequence (Q9H2X9 whole entry, looked up): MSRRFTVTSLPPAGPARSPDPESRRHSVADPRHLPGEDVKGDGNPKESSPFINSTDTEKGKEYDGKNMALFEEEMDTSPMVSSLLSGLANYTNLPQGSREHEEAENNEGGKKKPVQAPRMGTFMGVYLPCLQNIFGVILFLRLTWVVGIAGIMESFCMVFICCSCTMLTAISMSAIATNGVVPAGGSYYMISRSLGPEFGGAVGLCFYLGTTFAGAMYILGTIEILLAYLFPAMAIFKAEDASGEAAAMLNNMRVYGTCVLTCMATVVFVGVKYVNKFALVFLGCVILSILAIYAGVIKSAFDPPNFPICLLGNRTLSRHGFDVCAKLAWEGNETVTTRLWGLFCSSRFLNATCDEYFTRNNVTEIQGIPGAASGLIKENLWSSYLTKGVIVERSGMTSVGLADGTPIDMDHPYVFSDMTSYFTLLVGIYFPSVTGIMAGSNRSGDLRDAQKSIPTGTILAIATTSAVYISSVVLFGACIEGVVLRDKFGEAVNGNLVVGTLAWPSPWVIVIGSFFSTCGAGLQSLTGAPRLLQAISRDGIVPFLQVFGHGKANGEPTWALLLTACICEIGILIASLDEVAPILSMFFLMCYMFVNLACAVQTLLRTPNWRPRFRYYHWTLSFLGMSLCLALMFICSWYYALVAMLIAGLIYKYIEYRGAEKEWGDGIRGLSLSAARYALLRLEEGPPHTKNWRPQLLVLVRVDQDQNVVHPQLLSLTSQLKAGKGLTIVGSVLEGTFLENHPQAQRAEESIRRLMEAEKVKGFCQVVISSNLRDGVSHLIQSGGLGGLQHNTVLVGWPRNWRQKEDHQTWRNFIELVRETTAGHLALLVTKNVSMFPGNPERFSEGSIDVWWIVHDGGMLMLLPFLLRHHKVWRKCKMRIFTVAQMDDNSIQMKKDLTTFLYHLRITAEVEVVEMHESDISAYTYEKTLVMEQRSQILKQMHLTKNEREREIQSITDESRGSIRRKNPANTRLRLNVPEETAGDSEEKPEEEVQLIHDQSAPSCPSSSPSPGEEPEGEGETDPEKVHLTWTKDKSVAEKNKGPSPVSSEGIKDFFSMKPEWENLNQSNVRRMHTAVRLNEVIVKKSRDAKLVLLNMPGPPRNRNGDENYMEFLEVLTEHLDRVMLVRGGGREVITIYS
STAT1 act: activators of IFN-gamma induced STAT1 signaling | NIH 3T3 STAT1-luciferase reporter, luminescence; 100% = IFN-gamma alone, no compound | activation (% of control), % at 5.5 µM | 200,000 compounds, 2.6% hits | AID 932;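 active = activation above the screen-wide mean activation plus 3 SD, cut at about 130% in these data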;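 note: raw ratio to IFN-gamma control signal so 100% means no change and 0% no light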
STAT3 act: activators of IL-6 induced STAT3 signaling; U3A cells, IL-6 STAT3-luciferase reporter, luminescence; 100% = signal with IL-6 EC80 alone; AID 871; activation (% of control), % at 5.6 µM; 190,000 compounds, 0.91% hits;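 active = activation above the screen-wide mean of compound activation plus 3 SD, cut at about 130% in these data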;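 note: 0% = background luminescence of wells with medium and substrate only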
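System – human U3A cells carrying STAT3-luciferase construct · Probe or stimulus – Interleukin-6, 33 ng/mL · Schedule – compound 1 h, then IL-6 6 h at 37 °C · Signal – luminescence from STAT3-driven luciferase reporter · Evaluation – percent of IL-6-only median luminescence · Benchmarks – IL-6-only high control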
STAT1 inh: reduces IFN-gamma driven STAT1 reporter signal. NIH 3T3 STAT1-luciferase reporter, luminescence. inhibition, % at 5.5 µM. 200,000 compounds, 0.35% hits;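 active = inhibition above a set limit, the mean inhibition across all tested compounds plus 3 SD, cut at about 34% in these data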;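 note: 0% = IFN-gamma with DMSO and 100% = IFN-gamma with 300 µM nifuroxazide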
STAT3 inh: STAT3 signaling inhibition; U3A cells, IL-6 STAT3-luciferase reporter, luminescence; host cell line lacks STAT1; inhibition, % at 5.5 µM; AID 862; 190,000 compounds, 0.89% hits;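 active = inhibition above the mean inhibition across all screened compounds plus 3 SD, cut at about 44% in these data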;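 note: 0% = DMSO only wells and 100% = 100 µM nifuroxazide control wells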
HSV augment: HSV replication enhancement. 220,000 compounds, 0.005% hits. AID 1956. maximum fold increase. HSV replication augmentation in cells, fold increase; in the data active = maximum fold increase above about 1.5; inconclusive = no clear call, values can overlap the other calls; tested in PC3 cells
KCC2 secondary: confirmation of human KCC2 transport modulators; shares compounds with Cl transport mod; HEK293-KCC2, thallium flux, FluoZin2 fluorescence; active compounds read high; normalised thallium flux (F/F0 slope) at 10 µM; 3,700 compounds, 15% hits; AID 1713;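 active = thallium flux slope above the same plate's solvent-only control mean plus 3 SD; inconclusive = the two replicate wells disagree; inactive = no significant difference from solvent-only control wells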
KCC2 bumet counter: bumetanide-insensitive thallium flux in KCC2 cells with ouabain, counter-screen; 3,700 compounds, 49% hits; AID 1714; HEK293-KCC2 + bumetanide/ouabain, thallium flux FluoZin2; active compounds read high; shares compounds with Cl transport mod; normalized thallium flux at 10 µM;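 active = thallium entry rate above the same plate's blocked-transporter control wells by more than 3 SD; inconclusive = the two repeat wells disagree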;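 note: raw slope of fluorescence over initial fluorescence between 10 and 20 s after thallium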
KCC2 secondary2: KCC2 (human) modulation, second secondary assay | shares compounds with Cl transport mod | HEK293-KCC2, thallium flux FluoZin2 fluorescence; actives lie on both sides; F/F0 rise rate, 10–20 s post-thallium | normalized thallium flux at 10 µM | 3,700 compounds, 23% hits;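 active = thallium flux slope more than 3 SD above or below the plate's solvent-only control mean, mostly below; inconclusive = the two repeat wells disagreed; inactive = no significant shift from solvent-only controls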;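 note: raw slope with 0.1% DMSO as baseline and bumetanide as block control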
HEK counter1: parental HEK flux effect, counter-screen. AID 1716. HEK293 parental cells, thallium flux FluoZin2, ouabain; baseline-ratio fluorescence slope, 10–20 s after thallium. 3,700 compounds, 46% hits. shares compounds with Cl transport mod. thallium flux rate (normalised fluorescence) at 10 µM;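 active = thallium flux rate significantly above the same plate's solvent-only control wells, beyond their mean plus 3 SD; inconclusive = the two replicate wells gave conflicting results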
KCC2 retest ouab: KCC2 (human) modulation, ouabain retest. shares compounds with Cl transport mod. HEK293-KCC2, thallium flux FluoZin2 fluorescence; bidirectional: low = inhibitor, high = activator. raw Tl+ flux slope (below DMSO = inhibition, above = activation) at 10 µM. 3,700 compounds, 48% hits;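 active = thallium flux slope beyond 3 SD from same-plate DMSO control mean in most replicates, usually higher, sometimes lower; inconclusive = repeat tests gave conflicting results; inactive = no significant difference from controls in most replicates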;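 note: slope of initial-normalized fluorescence between seconds 10 and 20 after thallium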
HEK counter2: acts in parental HEK cells, second KCC2 counter-screen; shares compounds with Cl transport mod; HEK293 parental, thallium flux FluoZin-2 fluorescence slope; thallium flux slope at 10 µM; 3,700 compounds, 33% hits; AID 1718;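 active = thallium flux slope above the same plate's solvent-control mean plus 3 SD in both duplicate wells; inconclusive = duplicate wells that disagreed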;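 note: run without ouabain in cells lacking the KCC2 cotransporter; slope of fluorescence scaled to its starting value between 10 and 20 s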
* hit, by the source's call. Rows were chosen to be rich in hits. Some 5.5% of all compounds tested hit in one or more screens of this group.

For CC1CCCC(NC(=O)COC(=O)c2sc3ccccc3c2Cl)C1C (centres undefined) the results were Cl transport mod -1.7, STAT1 act 104, STAT3 act 100, STAT1 inh -4, STAT3 inh 4 and HSV augment inactive.
CCn1c(O)c(N=Nc2ccc3ccccc3n2)c2ccccc21 was read as Cl transport mod 1.9 and HSV augment inactive.
Screening CCCS(=O)(=O)N1CCCC(C(=O)c2ccccc2OC)C1 (centres undefined) returned Cl transport mod -0.19, STAT1 act 89, STAT3 act 98, STAT1 inh 10, STAT3 inh 7 and HSV augment inactive.
CSC(=NCc1ccc(F)cc1)NS(=O)(=O)c1cccs1 was read as Cl transport mod -3.8*, STAT1 act 102, STAT3 act 105, STAT1 inh -2, STAT3 inh -4, HSV augment inactive, KCC2 secondary 0.0087, KCC2 bumet counter inconclusive, KCC2 secondary2 0.025*, HEK counter1 0.0041, KCC2 retest ouab 0.015* and HEK counter2 0.011.
For CCn1cnc2cc(NCc3ccncc3)ccc21 the results were Cl transport mod -0.59, STAT1 act 107, STAT3 act 99, STAT1 inh -2, STAT3 inh 3 and HSV augment inactive.
O=C(NC(=S)N1CCN(C(c2ccccc2)c2ccccc2)CC1)c1ccc(S(=O)(=O)N2CCOCC2)cc1 was read as Cl transport mod 8.7*, STAT1 act 98, STAT3 act 82, STAT1 inh 2, STAT3 inh 23, HSV augment inactive, KCC2 secondary 0.006, KCC2 bumet counter 0.024*, KCC2 secondary2 0.032, HEK counter1 0.013*, KCC2 retest ouab inconclusive and HEK counter2 inconclusive.
CCn1cc(C(C)NC(=O)Nc2ccccc2C(=O)OC)c(C)n1 (centres undefined) was read as Cl transport mod 0.015, STAT1 act 100, STAT3 act 105, STAT1 inh -2, STAT3 inh 0 and HSV augment inactive.
CC1(C)Cc2c(C#N)c(N3CCN(C(=O)c4ccco4)CC3)nc(Cc3ccccc3)c2CO1 was read as STAT1 act 94, STAT3 act 100, STAT1 inh 6, STAT3 inh 4, HSV augment inactive, KCC2 secondary 0.0085, KCC2 bumet counter 0.0062, KCC2 secondary2 0.034, HEK counter1 inconclusive, KCC2 retest ouab 0.017* and HEK counter2 0.011.
Screening COc1ccc(S(=O)(=O)N(C)CC(=O)N2CCN(Cc3ccccc3)CC2)cc1C returned Cl transport mod -4.1*, STAT1 act 93, STAT3 act 100, STAT1 inh 7, STAT3 inh 2, HSV augment inactive, KCC2 secondary 0.011, KCC2 bumet counter 0.006, KCC2 secondary2 0.026*, HEK counter1 0.0039, KCC2 retest ouab 0.015* and HEK counter2 0.012.
`Fc1ccc(-n2c(-c3ccc4ccccc4n3)n[nH]c2=S)cc1` gave Cl transport mod 6.6*, STAT1 act 102, STAT3 act 109, STAT1 inh -2, STAT3 inh -2, HSV augment inactive, KCC2 secondary inconclusive, KCC2 bumet counter 0.022*, KCC2 secondary2 0.032, HEK counter1 0.018*, KCC2 retest ouab 0.027* and HEK counter2 0.018*.
For CCc1cccc(NC(=O)c2ccc(Br)o2)c1 the results were STAT1 act 107, STAT3 act 92, STAT1 inh -7 and STAT3 inh 11.
`CS(=O)(=O)N(CC(=O)Nc1ccc2c(c1)OCCO2)Cc1ccccc1` gave Cl transport mod 0.075, STAT1 act 99, STAT3 act 98, STAT1 inh 1, STAT3 inh 6 and HSV augment inactive.
Screening O=C(Nc1nc(-c2ccccc2)ns1)c1cccs1 returned STAT1 act 125, STAT3 act 95, STAT1 inh -28, STAT3 inh 12, HSV augment inactive, KCC2 secondary 0.0069, KCC2 bumet counter 0.005, KCC2 secondary2 0.026, HEK counter1 0.0069, KCC2 retest ouab 0.015* and HEK counter2 0.0098.
Screening CSc1nnc(-c2ccccc2SC)o1 returned Cl transport mod -0.29, STAT1 act 97, STAT3 act 86, STAT1 inh 2, STAT3 inh 18 and HSV augment inactive.
For S=C(NN=C1C2CC3CC(C2)CC1C3)Nc1ccccc1 the results were STAT1 act 108, STAT3 act 113, STAT1 inh -6, STAT3 inh -14 and HSV augment inactive.
CCSc1n[nH]c2nc3c(c(=O)n12)C1(CCCCC1)Cc1ccccc1-3 was read as Cl transport mod -1.3 and HSV augment inactive.
For CC(/C=C1\SC(=S)N(CCCC(=O)Nc2ccc(C(=O)O)c(O)c2)C1=O)=C\c1ccccc1 the results were Cl transport mod -4.7*, STAT1 act 114, STAT3 act 108, STAT1 inh -15, STAT3 inh -10, HSV augment inactive, KCC2 secondary 0.0061, KCC2 bumet counter 0.0043, KCC2 secondary2 0.026, HEK counter1 0.0068, KCC2 retest ouab 0.014* and HEK counter2 0.0095.
COC(=O)N(C)c1nc2ccccc2s1 was read as Cl transport mod 1.2, STAT1 act 112, STAT3 act 87, STAT1 inh -13, STAT3 inh 18 and HSV augment inactive.
For CCOC(=O)C(NC(=O)Nc1ccc(C(N)=O)cc1)(c1ccccc1)C(F)(F)F (centres undefined) the results were Cl transport mod -0.08, STAT1 act 102, STAT3 act 102, STAT1 inh -2, STAT3 inh -4 and HSV augment inactive.

From PubChem
